The text below walks through data of ChEMBL document CHEMBL1133666, “Esterase-sensitive nitric oxide donors of the diazeniumdiolate family: in vitro antileukemic activity” (J Med Chem, 2000).

Test [1] concerns HL-60. As to the kind of experiment: Inhibitory activity towards HL-60 cells at 72 hours. It counts as functional, cell-based. The conditions noted are these: Homo sapiens, HL-60, 72 h. The essentials: (§1)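 Leukemia cells seeded at 150 000 cells/mL in RPMI-1640 with 10% FBS, 37 °C, 5% CO₂, 1 mL per well. NO donors added at culture initiation. Cells harvested at 72 h and washed twice in PBS. Viable cells counted by Trypan blue exclusion. IC50 calculated from the concentration–growth curve. Means ± SEM of at least three separate experiments.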

Test [2] concerns U-937. As to the kind of experiment: Inhibitory activity towards U937 cells at 72 hours. It counts as functional, cell-based. The conditions noted are these: Homo sapiens, U-937, 72 h. The essentials: as §1
Test [3] deals with HL-60. Briefly: Within 24 hr at initial concentrations of 50 uM, apoptosis induction was evaluated in HL-60 cells. It counts as functional. The method in brief:
(§2)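 Cells grown at 150 000 cells/mL in RPMI-1640 with 10% FBS, 37 °C, 5% CO₂, with compound added at culture start and read at 24 h. Cells washed in PBS and lysed in 0.2% NP40/5% BSA in PBS with propidium iodide and RNase A. Flow cytometry scored the low-DNA-content (apoptotic) fraction as percent of cells. Means ± SEM of ≥3 experiments.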

For test [4], the system named is U-937. Briefly: Within 24 hr at initial concentrations of 50 uM, apoptosis induction was evaluated in U937 cells. The format is functional. The method in brief:
as §2

In test [5] the test system is U-937. Briefly: Inhibitory activity towards U937 cells at concentration of 100 uM. The format is functional. Particulars: Homo sapiens. The method in brief: as §1
Test [6] relates to HL-60. As to the kind of experiment: Inhibitory activity towards HL-60 cells at concentration of 100 uM. The format is functional. Particulars: Homo sapiens. The method in brief: as §1

SMILES strings stand for the structures.

As a reminder, the IC50 is the point on the concentration scale where inhibition reaches its midpoint. A low value points to higher potency. Compound `[O-]/[N+](=N\O)N1CCCC1` gave a concentration for half-maximal inhibition (IC50) in the test on HL-60 [1] greater than 600 µM.

On to `CCN(CC)/[N+]([O-])=N/O`, for which the 50% inhibitory concentration (IC50) in the test on HL-60 [1] was greater than 600 µM.

Take `CC(=O)OCO/N=[N+](\[O-])N1CCCC1`: the concentration for half-maximal inhibition (IC50) with U-937 [2] is 53 µM; with HL-60 [1] it was 6.4 µM. The Apoptosis induction was determined as 57% in the test on HL-60 [3] and 40% in the test on U-937 [4].

Turning to `CCN(CC)/[N+]([O-])=N/OCOC(C)=O`, the IC50 came out at 53 µM in the test with U-937 [2] and 8.3 µM with HL-60 [1]. For the same compound, the results for the Apoptosis induction in the test on HL-60 [3] and in the test with U-937 [4] were 50% and 35%, respectively.

The inhibition is the drop in the measured response relative to a control, in per cent. The low end stands for a weak effect, the high end for a strong effect. Regarding `CCN(CC)/[N+]([O-])=N/OCCSC(C)=O`, the inhibition at 100 µM came to 48% with U-937 [5] and 90% in the test with HL-60 [6].
